Results: ChEMBL document CHEMBL1926538, “3,5-Disubstituted-thiazolidine-2,4-dione analogs as anticancer agents: design, synthesis and biological characterization” (Eur J Med Chem, 2012)
Calls of active or inactive are those of the source. The calls are words filed in the database; no cut-off is given here.

Key:
U-937 [1] = experiment: Induction of apoptosis in human U937 cells assessed as late apoptotic cells at 3 uM after 3 hrs by annexinV-propidium iodide staining-based flow cytometric analysis (reference value: 8.6%); type: functional
U-937 [2] = experiment: Growth inhibition of human U937 cells after 24 hrs by MTS assay; type: functional, cell-based; settings: U-937, 24 h
Method in brief: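 Cells in RPMI 1640 with 10% heat-inactivated FBS, seeded 2 × 10⁴ cells/well and exposed 24 h. MTS reagent added, then 1 h further incubation at 37 °C, 5% CO₂. Formazan absorbance read at 490 nm. Viability expressed as percentage of untreated controls.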

[3] = biological target: Serine/threonine-protein kinase Chk1 (Homo sapiens) (UniProt O14757); experiment: Inhibition of CHK1 at 10 uM
Serine/threonine-protein kinase Chk1 (Homo sapiens), sequence (O14757 whole entry): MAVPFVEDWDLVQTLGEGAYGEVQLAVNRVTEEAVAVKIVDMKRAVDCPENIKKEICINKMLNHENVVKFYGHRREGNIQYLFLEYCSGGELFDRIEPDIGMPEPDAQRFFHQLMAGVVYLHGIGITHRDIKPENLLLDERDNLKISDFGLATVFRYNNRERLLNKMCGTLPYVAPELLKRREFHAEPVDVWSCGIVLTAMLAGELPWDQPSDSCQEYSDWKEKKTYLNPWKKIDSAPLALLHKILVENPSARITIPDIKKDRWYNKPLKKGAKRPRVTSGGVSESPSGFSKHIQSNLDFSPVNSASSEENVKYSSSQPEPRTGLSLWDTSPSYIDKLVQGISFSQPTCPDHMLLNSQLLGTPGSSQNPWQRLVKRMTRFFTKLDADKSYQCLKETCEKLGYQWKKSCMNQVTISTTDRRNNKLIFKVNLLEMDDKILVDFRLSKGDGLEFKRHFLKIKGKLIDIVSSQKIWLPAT

U-937 [4] = experiment: Induction of apoptosis in human U937 cells assessed as late apoptotic cells at 3 uM after 6 hrs by annexinV-propidium iodide staining-based flow cytometric analysis (reference value: 13.8%); type: functional
U-937 [5] = experiment: Induction of apoptosis in human U937 cells assessed as early apoptotic cells at 10 uM after 18 hrs by annexinV-propidium iodide staining-based flow cytometric analysis (reference value: 4.3%); type: functional
U-937 [6] = experiment: Cell cycle arrest in human U937 cells assessed as decrease in G2/M-phase population at 10 uM after 24 hrs by propidium iodide staining-based flow cytometric analysis; type: functional
Method in brief: (§1)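 Cells cultured in RPMI 1640 with 10% FBS and treated 24 h at the indicated concentrations. Stained with propidium iodide for 4 h at 4 °C in the dark. Flow cytometry gave the percentage of cells in G₀/G₁, S, G₂/M and sub-G₁ phases.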

[7] = biological target: Tyrosine-protein kinase Fyn (Homo sapiens) (UniProt P06241); experiment: Inhibition of FYN at 10 uM
Tyrosine-protein kinase Fyn (Homo sapiens), sequence (P06241 2-537 limits assumed): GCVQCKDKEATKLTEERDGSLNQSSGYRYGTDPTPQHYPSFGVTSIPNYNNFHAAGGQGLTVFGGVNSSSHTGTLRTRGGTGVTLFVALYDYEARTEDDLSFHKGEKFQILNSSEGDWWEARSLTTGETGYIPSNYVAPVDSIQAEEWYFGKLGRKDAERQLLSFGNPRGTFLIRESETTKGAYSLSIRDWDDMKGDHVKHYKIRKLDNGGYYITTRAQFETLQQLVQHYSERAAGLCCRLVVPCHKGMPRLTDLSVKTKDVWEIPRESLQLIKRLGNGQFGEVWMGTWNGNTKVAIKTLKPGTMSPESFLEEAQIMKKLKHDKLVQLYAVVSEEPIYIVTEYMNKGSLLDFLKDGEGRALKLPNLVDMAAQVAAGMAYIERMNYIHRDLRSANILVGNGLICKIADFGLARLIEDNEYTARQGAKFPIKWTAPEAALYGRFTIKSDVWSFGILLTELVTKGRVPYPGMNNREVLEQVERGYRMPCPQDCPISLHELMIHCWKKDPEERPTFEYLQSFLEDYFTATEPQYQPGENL

[8] = biological target: Fibroblast growth factor receptor 1 (Homo sapiens) (UniProt P11362); experiment: Inhibition of FGFR1 at 10 uM
[9] = biological target: Tyrosine-protein kinase BTK (Homo sapiens) (UniProt Q06187); experiment: Inhibition of BTK at 10 uM
Tyrosine-protein kinase BTK (Homo sapiens), sequence (Q06187 whole entry): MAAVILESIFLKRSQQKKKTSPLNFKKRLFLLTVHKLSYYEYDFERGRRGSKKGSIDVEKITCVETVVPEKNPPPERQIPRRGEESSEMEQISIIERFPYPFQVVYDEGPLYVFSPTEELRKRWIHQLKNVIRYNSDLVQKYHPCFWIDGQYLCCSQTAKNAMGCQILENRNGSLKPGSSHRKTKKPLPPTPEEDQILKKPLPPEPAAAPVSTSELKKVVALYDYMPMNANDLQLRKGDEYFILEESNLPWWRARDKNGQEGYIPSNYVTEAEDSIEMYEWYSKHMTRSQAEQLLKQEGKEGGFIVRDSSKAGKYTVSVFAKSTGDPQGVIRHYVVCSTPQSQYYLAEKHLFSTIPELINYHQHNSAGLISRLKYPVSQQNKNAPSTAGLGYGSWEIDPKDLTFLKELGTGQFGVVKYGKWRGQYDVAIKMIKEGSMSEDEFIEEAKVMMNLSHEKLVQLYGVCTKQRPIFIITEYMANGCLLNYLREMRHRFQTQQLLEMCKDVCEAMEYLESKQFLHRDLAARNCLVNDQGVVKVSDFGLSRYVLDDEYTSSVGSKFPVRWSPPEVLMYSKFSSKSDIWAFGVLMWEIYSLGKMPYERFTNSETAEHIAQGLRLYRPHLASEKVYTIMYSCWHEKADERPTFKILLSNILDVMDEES

[10] = biological target: Dual specificity tyrosine-phosphorylation-regulated kinase 1A (Homo sapiens) (UniProt Q13627); experiment: Inhibition of DYRK1a at 10 uM
U-937 [11] = experiment: Inhibition of PI3K-mediated Akt phosphorylation in human U937 cells at 3 uM after 1 hr by Western blot analysis; type: cell-based
[12] = biological target: 5'-AMP-activated protein kinase catalytic subunit alpha-2 (Homo sapiens) (UniProt P54646); experiment: Activation of AMPK in human U937 cells assessed as increase in phosphorylated AMPK level at 1 to 10 uM after 1 hr by Western blot analysis; type: cell-based; settings: U-937
Method in brief: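 Cells at 5 × 10⁵/mL in growing medium, RPMI 1640 with 10% heat-inactivated FBS, 37 °C, 5% CO₂, exposed 1 h. Lysed by sonication in SDS sample buffer with protease inhibitors plus 1 mM orthovanadate and pyrophosphate, boiled 5 min. Immunoblot probed with rabbit polyclonal anti-phospho-AMPK (Thr172) 1:1000, HRP secondary, chemiluminescence. α-Tubulin reprobe as loading control. One of three independent experiments shown.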

[13] = biological target: RAF proto-oncogene serine/threonine-protein kinase (Homo sapiens) (UniProt P04049); experiment: Inhibition of c-Raf at 10 uM
RAF proto-oncogene serine/threonine-protein kinase (Homo sapiens), sequence (P04049 whole entry): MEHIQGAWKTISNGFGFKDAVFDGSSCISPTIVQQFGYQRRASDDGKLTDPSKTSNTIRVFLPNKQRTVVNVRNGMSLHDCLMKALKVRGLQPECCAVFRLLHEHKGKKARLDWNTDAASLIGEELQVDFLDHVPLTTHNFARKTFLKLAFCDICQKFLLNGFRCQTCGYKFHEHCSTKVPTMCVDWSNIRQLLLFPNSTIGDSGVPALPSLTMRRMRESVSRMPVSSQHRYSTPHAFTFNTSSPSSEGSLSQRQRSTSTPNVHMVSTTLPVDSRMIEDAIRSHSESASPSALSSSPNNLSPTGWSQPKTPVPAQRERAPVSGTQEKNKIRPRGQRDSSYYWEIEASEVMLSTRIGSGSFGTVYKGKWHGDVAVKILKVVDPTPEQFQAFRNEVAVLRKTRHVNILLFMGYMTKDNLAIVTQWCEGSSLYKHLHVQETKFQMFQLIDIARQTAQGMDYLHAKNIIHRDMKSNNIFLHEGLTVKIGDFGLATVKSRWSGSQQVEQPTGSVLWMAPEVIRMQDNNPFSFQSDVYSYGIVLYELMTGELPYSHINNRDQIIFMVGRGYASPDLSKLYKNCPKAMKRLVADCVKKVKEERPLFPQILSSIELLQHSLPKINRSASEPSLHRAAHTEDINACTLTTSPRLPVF

U-937 [14] = experiment: Induction of apoptosis in human U937 cells assessed as necrotic cells at 10 uM after 3 hrs by annexinV-propidium iodide staining-based flow cytometric analysis (reference value: 2.3%); type: functional
[15] = biological target: MAP kinase p38 (Homo sapiens) (UniProt O15264+Q15759+Q16539+P53778); experiment: Inhibition p38 phosphorylation in human U937 cells at 1 to 10 uM after 1 hr by Western blot analysis; type: cell-based; settings: U-937
Method in brief: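 p38 blot in U937: cells at 5 × 10⁵/mL in RPMI 1640 plus 10% FBS, exposed 1 h, sonicated in SDS sample buffer containing phosphatase inhibitors, boiled; immunoblot with primary antibody overnight at 4 °C, HRP secondary, chemiluminescent detection.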

[16] = biological target: Protein kinase C zeta type (Homo sapiens) (UniProt Q05513); experiment: Inhibition of PKCzeta at 10 uM
U-937 [17] = experiment: Cell cycle arrest in human U937 cells assessed as sub-diploid apoptotic fraction at 10 uM after 24 hrs by propidium iodide staining-based flow cytometric analysis; type: functional; method in brief: as §1
U-937 [18] = experiment: inhibition of PI3K-mediated 4-EBP1 phosphorylation in human U937 cells 1 to 10 uM after 1 hr by Western blot analysis; type: cell-based
Method in brief: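 Cells in RPMI 1640 with 10% heat-inactivated FBS, 37 °C, 5% CO2; treated in growing medium (DU145 24 h; U937 1 h at 5 × 10⁵/mL). Lysed by sonication in SDS sample buffer with protease inhibitors plus 1 mM orthovanadate and pyrophosphate, boiled 5 min. Blots blocked in 5% milk, primary antibodies 1:1000 overnight at 4 °C, HRP secondary 1:2000, chemiluminescence; α-tubulin loading control.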

[19] = biological target: MAP/microtubule affinity-regulating kinase 3 (Homo sapiens) (UniProt P27448); experiment: Inhibition of c-TAK1 at 10 uM
U-937 [20] = experiment: Cell cycle arrest in human U937 cells assessed as decrease in G1/G0-phase population at 10 uM after 24 hrs by propidium iodide staining-based flow cytometric analysis; type: functional; method in brief: as §1
U-937 [21] = experiment: Antiproliferative activity in human U937 cells assessed as inhibition of DNA synthesis at 10 to 30 uM after 24 hr by [3H]thymidine incorporation assay; type: functional, cell-based
Method in brief: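 U937 cells, 2 × 10⁴/well, incubated with compound at various concentrations for 1 h or 24 h in presence of 1 µCi [³H]-thymidine. Cells harvested and counted by liquid scintillation. Incorporation expressed as % inhibition versus control. Significance by one-way ANOVA.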

U-937 [22] = experiment: Cell cycle arrest in human U937 cells assessed as accumulation at S-phase at 10 uM after 24 hrs by propidium iodide staining-based flow cytometric analysis; type: functional; method in brief: as §1
[23] = biological target: Mitogen-activated protein kinase 3 (Homo sapiens) (UniProt P27361); experiment: Inhibition of Erk1 at 10 uM
DU-145 = experiment: Induction of apoptosis in human DU145 cells assessed as early apoptotic cells at 20 uM after 24 hrs by annexinV-propidium iodide staining-based flow cytometric analysis (reference value: 3.8%); type: functional
[24] = biological target: Glycogen synthase kinase-3 beta (Homo sapiens) (UniProt P49841); experiment: Inhibition of GSK3-beta at 10 uM
Glycogen synthase kinase-3 beta (Homo sapiens), sequence (P49841 whole entry, looked up): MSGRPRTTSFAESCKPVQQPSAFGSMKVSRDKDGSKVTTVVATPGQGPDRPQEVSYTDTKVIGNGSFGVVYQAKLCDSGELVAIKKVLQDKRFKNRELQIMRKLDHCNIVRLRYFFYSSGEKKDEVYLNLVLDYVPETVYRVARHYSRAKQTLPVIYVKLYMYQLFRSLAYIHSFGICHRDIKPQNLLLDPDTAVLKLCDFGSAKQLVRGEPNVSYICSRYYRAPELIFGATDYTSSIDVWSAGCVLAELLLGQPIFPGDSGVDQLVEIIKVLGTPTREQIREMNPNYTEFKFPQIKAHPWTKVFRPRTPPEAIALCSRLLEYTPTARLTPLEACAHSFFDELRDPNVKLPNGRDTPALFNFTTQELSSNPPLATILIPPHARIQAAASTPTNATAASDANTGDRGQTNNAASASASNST

U-937 [25] = experiment: Cell cycle arrest in human U937 cells assessed as accumulation at S-phase at 15 uM after 24 hrs by propidium iodide staining-based flow cytometric analysis; type: functional; method in brief: as §1
[26] = biological target: Protein kinase C beta type (Homo sapiens) (UniProt P05771); experiment: Inhibition of PKCbeta2 at 10 uM
Protein kinase C beta type (Homo sapiens), sequence (P05771 2-671 limits assumed): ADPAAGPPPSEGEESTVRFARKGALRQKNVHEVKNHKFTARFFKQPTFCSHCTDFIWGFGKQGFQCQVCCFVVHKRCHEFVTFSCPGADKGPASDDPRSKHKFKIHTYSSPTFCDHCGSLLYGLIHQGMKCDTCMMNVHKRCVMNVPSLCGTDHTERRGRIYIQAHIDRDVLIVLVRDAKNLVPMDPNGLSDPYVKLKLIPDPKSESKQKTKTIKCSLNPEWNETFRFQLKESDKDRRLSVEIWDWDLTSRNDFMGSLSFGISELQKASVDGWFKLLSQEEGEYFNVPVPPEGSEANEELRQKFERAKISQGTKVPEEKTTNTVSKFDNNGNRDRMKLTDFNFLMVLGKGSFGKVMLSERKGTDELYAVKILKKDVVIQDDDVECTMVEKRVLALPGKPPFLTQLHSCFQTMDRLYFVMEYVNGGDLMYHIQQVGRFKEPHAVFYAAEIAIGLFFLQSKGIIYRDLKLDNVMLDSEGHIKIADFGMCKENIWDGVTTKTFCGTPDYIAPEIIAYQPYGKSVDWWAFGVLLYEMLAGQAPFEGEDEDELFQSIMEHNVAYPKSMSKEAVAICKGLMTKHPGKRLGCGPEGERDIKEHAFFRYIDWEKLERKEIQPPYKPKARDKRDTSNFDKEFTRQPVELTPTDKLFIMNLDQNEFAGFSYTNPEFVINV

[27] = biological target: Serine/threonine-protein kinase pim-2 (Homo sapiens) (UniProt Q9P1W9); experiment: Inhibition of PIM2 at 10 uM
Serine/threonine-protein kinase pim-2 (Homo sapiens), sequence (Q9P1W9 whole entry, looked up): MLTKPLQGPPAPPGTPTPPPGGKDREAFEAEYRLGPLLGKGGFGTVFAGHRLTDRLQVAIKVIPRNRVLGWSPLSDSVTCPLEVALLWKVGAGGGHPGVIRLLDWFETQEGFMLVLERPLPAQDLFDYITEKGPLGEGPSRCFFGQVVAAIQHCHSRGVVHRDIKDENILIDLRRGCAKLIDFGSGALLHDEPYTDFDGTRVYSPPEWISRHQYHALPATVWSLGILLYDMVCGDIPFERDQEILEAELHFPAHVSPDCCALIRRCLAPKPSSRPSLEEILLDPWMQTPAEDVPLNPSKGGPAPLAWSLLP

[28] = biological target: Calcium/calmodulin-dependent protein kinase type II subunit beta (Homo sapiens) (UniProt Q13554); experiment: Inhibition of CAMK2 at 10 uM
Calcium/calmodulin-dependent protein kinase type II subunit beta (Homo sapiens), sequence (Q13554 whole entry): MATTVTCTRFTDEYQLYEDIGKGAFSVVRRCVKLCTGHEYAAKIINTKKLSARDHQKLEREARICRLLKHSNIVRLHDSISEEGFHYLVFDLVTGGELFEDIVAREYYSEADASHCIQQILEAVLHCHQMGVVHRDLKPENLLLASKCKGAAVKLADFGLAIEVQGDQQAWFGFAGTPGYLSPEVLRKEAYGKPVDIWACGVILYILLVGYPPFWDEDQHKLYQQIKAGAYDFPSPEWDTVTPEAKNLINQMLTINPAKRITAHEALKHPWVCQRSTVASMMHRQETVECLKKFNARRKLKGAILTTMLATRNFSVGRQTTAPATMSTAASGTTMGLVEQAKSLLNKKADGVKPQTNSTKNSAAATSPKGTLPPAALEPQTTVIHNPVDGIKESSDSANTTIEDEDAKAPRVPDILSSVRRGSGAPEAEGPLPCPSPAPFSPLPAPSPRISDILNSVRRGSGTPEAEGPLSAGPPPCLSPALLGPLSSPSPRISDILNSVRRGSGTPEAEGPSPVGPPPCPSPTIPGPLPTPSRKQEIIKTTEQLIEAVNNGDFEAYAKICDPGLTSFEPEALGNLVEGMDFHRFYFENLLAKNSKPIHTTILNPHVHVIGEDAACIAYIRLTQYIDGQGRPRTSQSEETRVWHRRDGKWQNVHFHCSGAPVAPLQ

[29] = biological target: RAC-alpha serine/threonine-protein kinase (Homo sapiens) (UniProt P31749); experiment: Inhibition of AKT1 at 10 uM
RAC-alpha serine/threonine-protein kinase (Homo sapiens), sequence (P31749 whole entry): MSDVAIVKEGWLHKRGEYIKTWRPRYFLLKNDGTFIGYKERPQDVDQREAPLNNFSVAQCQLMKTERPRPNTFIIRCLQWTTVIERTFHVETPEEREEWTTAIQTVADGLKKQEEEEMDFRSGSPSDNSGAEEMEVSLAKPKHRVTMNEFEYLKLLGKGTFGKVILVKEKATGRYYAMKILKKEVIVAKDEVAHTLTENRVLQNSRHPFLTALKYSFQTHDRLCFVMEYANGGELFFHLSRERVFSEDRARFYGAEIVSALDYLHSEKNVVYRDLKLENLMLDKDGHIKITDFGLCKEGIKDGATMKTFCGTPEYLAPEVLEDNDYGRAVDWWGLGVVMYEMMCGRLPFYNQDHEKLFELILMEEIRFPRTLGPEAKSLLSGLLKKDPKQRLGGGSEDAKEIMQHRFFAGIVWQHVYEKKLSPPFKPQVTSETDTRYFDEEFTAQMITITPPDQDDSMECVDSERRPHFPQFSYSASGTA

IC50 (U-937 [2]): 3.4 µM
inhibition [3]: 11%
inhibition [7]: 0%
inhibition [8]: 3%
inhibition [9]: 12%
inhibition [10]: -5%
Activity [12]: Active
inhibition [13]: -1%
inhibition [15]: inactive
inhibition [16]: -8%
inhibition [19]: 6%
inhibition [23]: 21%
inhibition [24]: 0%
inhibition [26]: 16%
inhibition [27]: 38%
inhibition [28]: 60%
inhibition [29]: 3%
SMILES: NCCN1C(=O)S/C(=C\CCC2CCCCC2)C1=O
Activity (U-937 [1]): 7.7%
Activity (U-937 [4]): 16.5%
Activity (U-937 [5]): 15%
Activity (U-937 [6]): Active
inhibition (U-937 [11]): Active
Activity (U-937 [14]): 2.4%
Activity (U-937 [17]): 49.9%
inhibition (U-937 [18]): Active
Activity (U-937 [20]): Active
Activity (U-937 [21]): Active
Activity (U-937 [22]): 23.6%
Activity (DU-145): 8.3%
Activity (U-937 [25]): 31.4%
